Data on 13 compounds can be found in ChEMBL document CHEMBL1914307, “Small molecular CD4 mimics as HIV entry inhibitors” (Bioorg Med Chem, 2011).

Series [1] concerns Human immunodeficiency virus 1. In words: Antiviral activity against R5 tropic HIV1 YTA infected in human TZM-bl cells assessed as beta-galactosidase activity preincubated for 15 mins before infection measured after 2 days by single-round assay using luminometry. Type of series: functional, organism-based. To be noted: Human immunodeficiency virus 1, YTA. The method, boiled down:
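Single-round infection of TZM-bl cells with R5 YTA virus; beta-galactosidase read as relative light units; IC50 = concentration giving 50% reduction vs virus control wells; mean of at least three independent experiments.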

Series [2] can be described thus: Selectivity index, ratio of CC50 for mock-infected human PM1 cells expressing CCR5 to IC50 for R5 tropic HIV1 YTA infected in human TZM-bl cells. The class given is functional. In a few lines: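 SI calculated as CC50 (WST-8 viability, mock-infected PM1/CCR5 cells) divided by IC50 (beta-galactosidase reduction after single-round YTA infection of TZM-bl cells).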

The test system of series [3] is PM1. The series is described as follows: Induction of gp120 conformational change in R5 tropic Human immunodeficiency virus 1 subtype B isolate JR-FL infected in human PM1 cells assessed as binding of anti-HIV1 mAb 4C11 measuring mean fluorescence intensity at 100 uM preincubated for 15 mins by FACS analysis using antibody staining (reference value: 14.94 fluorescence intensity). Type of series: cell-based. In a few lines: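 Env-expressing PM1 cells were pretreated with the CD4 mimic, then stained with the CD4-induced anti-envelope mAb 4C11 at 4 °C for 15 min. Cells were washed in PBS and detected with FITC-conjugated goat anti-human IgG. The read-out was flow cytometry on gated PM1 cells, giving the mean fluorescence intensity of 4C11. Anti-human CD19 served as the control antibody. Data are representative of at least two independent experiments.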
A general note: In flow cytometry, cells or beads pass a laser one at a time.

The subject of series [4] is Human immunodeficiency virus 1. The series is described as follows: Antiviral activity against HIV1 infected in human PM1 cells expressing CCR5 assessed as inhibition of virus-induced cytopathogenicity by multi-round assay. Type of series: functional, organism-based. To be noted: Human immunodeficiency virus 1, PM1. In a few lines: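 HIV-1-induced cytopathogenicity measured in PM1/CCR5 cells over multiple rounds of infection; IC50 from inhibition of cytopathic effect; mean of at least three independent experiments.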

Series [5] in a line: Cytotoxicity against mock-infected human PM1 cells expressing CCR5 by WST-8 assay. Type of series: cell-based. The method, boiled down: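 Viability of mock-infected PM1/CCR5 cells determined by WST-8; CC50 = concentration reducing viability by half; mean of at least three independent experiments.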
(In general: Formazan colour is commonly taken as a measure of viable cells.)

Series [6] is described as follows: Ratio of compound CC50 to NBD-556 CC50 for mock-infected human PM1 cells expressing CCR5 by WST-8 assay. Type of series: ADME, cell-based.

The term IC50 denotes the point on the concentration scale where inhibition reaches its midpoint. The CC50 is the concentration that lowers cell viability or growth by half. Low readings indicate harm at low concentration, high ones better tolerance by the cells.

Consider `CC1(C)CC(NC(=O)C(=O)Nc2ccc(Cl)cc2)CC(C)(C)N1`, for which the IC50 in series [1] was determined as 0.61 µM; in series [4], 0.9 µM. The “Ratio CC50/IC50” value in series [2] is 57. In series [3], the Flu intensity came to 23.1. Further, the CC50 in series [5] stood at 35 µM.

For the compound `O=C(Nc1ccc(Cl)cc1)C(=O)NC1CCN(C(=O)c2ccccc2)CC1`, in series [1], the IC50 came out at 5.1 µM. In series [3], the Flu intensity is 17.8.

In the case of `O=C(Nc1ccc(Cl)cc1)C(=O)Nc1ccc(Br)cc1`, the IC50 in series [1] is greater than 100 µM. The CC50 in series [5] was greater than 500 µM.

Turning to `O=C(Nc1ccc(Cl)cc1)C(=O)NC1CC2(CCCCC2)NC2(CCCCC2)C1` (configuration not stated), the IC50 amounted to 0.68 µM in series [1] and 0.56 µM in series [4]. The “Ratio CC50/IC50” value in series [2] is given as 176. In series [6], the selectivity ratio worked out at 4. The Flu intensity in series [3] was found to be 22.2. The compound further gave a CC50 in series [5] of 120 µM.

Turning to `O=C(NCCc1ccccn1)C(=O)Nc1ccc(Cl)cc1`, in series [1], the IC50 was 19.8 µM. Further, the “Ratio CC50/IC50” value in series [2] came out at 24. For the same compound, in series [3], the Flu intensity is 15.4. This compound also returned a CC50 in series [5] of 480 µM.

With `NC(=O)N1CCC(NC(=O)C(=O)Nc2ccc(Cl)cc2)CC1`, in series [1], the IC50 was found to be 8.3 µM. In addition, the “Ratio CC50/IC50” value in series [2] is on record as 37. The Flu intensity in series [3] is 16. The compound also showed a CC50 in series [5] of 310 µM.

As for `Cc1ccc(NC(=O)C(=O)NC2CC(C)(C)NC(C)(C)C2)cc1`, in series [1], the IC50 was found to be 8.4 µM. Moreover, the “Ratio CC50/IC50” value in series [2] was 31. For the same compound, the CC50 in series [5] turned out to be 260 µM.

On to `NC(=S)N1CCC(NC(=O)C(=O)Nc2ccc(Cl)cc2)CC1`, for which the IC50 in series [1] came to 5.5 µM. For the same compound, the “Ratio CC50/IC50” value in series [2] is given as 7.6. Also, the Flu intensity in series [3] was 20.2. The CC50 in series [5] was found to be 42 µM.

As for `O=C(Nc1ccc(Cl)cc1)C(=O)Nc1ccc(Cl)cc1`, in series [1], the IC50 was greater than 100 µM. Moreover, the CC50 in series [5] is greater than 500 µM.

`O=C(Nc1ccc(Cl)cc1)C(=O)NC1CCNCC1`: in series [1], the IC50 was determined as 7 µM. Also, the “Ratio CC50/IC50” value in series [2] is on record as 7.3. The Flu intensity in series [3] came to 20.5. This compound also returned a CC50 in series [5] of 51 µM.

As to `O=C(Nc1ccc(F)cc1)C(=O)Nc1ccc(Cl)cc1`, the IC50 in series [1] amounted to 3.1 µM. The “Ratio CC50/IC50” value in series [2] is greater than 160. The Flu intensity in series [3] came to 15.2. This compound displayed a CC50 in series [5] greater than 500 µM.

As to `O=C(Nc1ccc(Cl)cc1)C(=O)NC1CCN(C(=O)Nc2ccccc2)CC1`, the IC50 in series [1] was found to be 11 µM. The “Ratio CC50/IC50” value in series [2] is 0.56. This compound registered a 50% cytotoxic concentration (CC50) in series [5] of 6.2 µM.

As for `N=C(N)N1CCC(NC(=O)C(=O)Nc2ccc(Cl)cc2)CC1.O=C(O)C(F)(F)F`, the 50% inhibitory concentration (IC50) in series [1] is 6.1 µM. For the same compound, the “Ratio CC50/IC50” value in series [2] was found to be 12. Moreover, the Flu intensity in series [3] turned out to be 20.9. Moreover, in series [5], the CC50 was 72 µM.
